The nature of data set [1]: Induction of reactive oxygen species generation in mouse NIH/3T3 cells at 2 uM after 36 hrs by DCFDA dye-based fluorescence microscopic analysis. The format is cell-based. As to conditions: nih3t3, 36 h. The method in brief:
(§1)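 Treated cells were imaged for ROS by fluorescence microscopy at 20× magnification, with untreated cells as control.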

In data set [2] the test system is B16-F10. Description: Induction of apoptosis in mouse B16F10 cells assessed as necrotic cells at 2 uM after 45 hrs by annexinV-FITC/propidium iodide staining-based flow cytometric analysis (reference value: 9%). The format is functional. The method in brief: (§2)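 Treated B16F10 cells were double-stained with annexin V and propidium iodide and analysed by flow cytometry, with untreated cells as control. Quadrants: Q1 PI-only (necrotic); Q2 double-positive (post-apoptotic); Q4 annexin-only (apoptotic); Q3 double-negative (healthy).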

The test system of data set [3] is MDA-MB-231. Description: Cytotoxicity against human MDA-MB-231 cells assessed as cell killing effect after 72 hrs by MTT assay. The format is functional, cell-based. As to conditions: MDA-MB-231, 72 h. The method in brief:
(§3)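 Cells were treated continuously for 72 h. Cytotoxicity is reported as IC50 in μM.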

A short description of data set [4]: Cytotoxicity against mouse B16F10 cells assessed as cell killing effect after 72 hrs by MTT assay. The data set is classed as functional, cell-based. As to conditions: B16-F10, 72 h. The method in brief:
as §3
A general note: Tetrazolium dyes change colour on reduction, which living cells bring about.

Data set [5] deals with B16-F10. Briefly: Induction of apoptosis in mouse B16F10 cells assessed as early apoptotic cells at 2 uM after 45 hrs by annexinV-FITC/propidium iodide staining-based flow cytometric analysis (reference value: 0.1%). The data set is classed as functional. The method in brief:
as §2
(In general: In flow cytometry, cells or beads pass a laser one at a time.)

Data set [6] can be described thus: Cytotoxicity against mouse NIH/3T3 cells assessed as cell killing effect after 72 hrs by MTT assay. The format is cell-based. As to conditions: NIH3T3, 72 h. The method in brief:
as §3

Data set [7] concerns CHO. Description: Cytotoxicity against CHO cells assessed as cell killing effect after 72 hrs by MTT assay. The data set is classed as cell-based. As to conditions: Cricetulus griseus. The method in brief: as §3
Data set [8] in a line: Cellular uptake in mouse NIH/3T3 cells at 2 uM after 4 hrs by fluorescence microscopic analysis. The note with it: nih3t3, 4 h. The format is ADME, cell-based. The method in brief:
(§4)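 Live cells were examined by fluorescence microscopy for uptake of the intrinsically fluorescent molecules, with untreated cells as control. Uptake was also quantified as % uptake per microgram of cellular protein. Fluorescence values were normalized to the absorption values of each molecule because their absorptivities differ.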

For data set [9], the system named is A549. Description: Cytotoxicity against human A549 cells assessed as cell killing effect after 72 hrs by MTT assay. The data set is classed as functional, cell-based. As to conditions: A549, 72 h. The method in brief:
as §3

Data set [10] in a line: Cellular uptake in human PANC1 cells at 2 uM after 4 hrs by fluorescence microscopic analysis. The note with it: panc-1, 4 h. The format is ADME, cell-based. The method in brief: as §4
Data set [11] concerns OVCAR-3. Description: Cytotoxicity against human OVCAR3 cells assessed as cell killing effect after 72 hrs by MTT assay. The data set is classed as functional, cell-based. As to conditions: OVCAR-3, 72 h. The method in brief: as §3
In data set [12] the test system is B16-F10. Description: Induction of apoptosis in mouse B16F10 cells assessed as viable cells at 2 uM after 45 hrs by annexinV-FITC/propidium iodide staining-based flow cytometric analysis (reference value: 90.1%). The data set is classed as functional. The note with it: B16-F10, 45 h, read-out: Activity. The method in brief:
as §2

Data set [13] can be described thus: Cellular uptake in mouse B16F10 cells at 2 uM after 4 hrs by fluorescence microscopic analysis. The note with it: b16-f10, 4 h. The data set is classed as ADME, cell-based. The method in brief: as §4
The test system of data set [14] is B16-F10. Briefly: Induction of apoptosis in mouse B16F10 cells assessed as late apoptotic cells at 2 uM after 45 hrs by annexinV-FITC/propidium iodide staining-based flow cytometric analysis (reference value: 0.8%). The data set is classed as functional. The method in brief:
as §2

A short description of data set [15]: Cytotoxicity against human PANC1 cells assessed as cell killing effect after 72 hrs by MTT assay. As to conditions: PANC-1, 72 h. The format is functional, cell-based. The method in brief:
as §3

In data set [16] the test system is B16-F10. Briefly: Induction of reactive oxygen species generation in mouse B16F10 cells at 2 uM after 36 hrs by DCFDA dye-based fluorescence microscopic analysis. The data set is classed as functional, cell-based. The method in brief:
as §1

Data set [17] deals with MCF7. Briefly: Cytotoxicity against human MCF7 cells assessed as cell killing effect after 72 hrs by MTT assay. The note with it: MCF7, 72 h. The format is functional, cell-based. The method in brief:
as §3

Usually IC50 stands for the midpoint of a concentration-inhibition curve.

The structures appear in SMILES notation. Activity calls are given as the source filed them. The rule behind the calls is not given here.

For `C=C(C)[C@@H]1CC[C@]2(C(=O)NCCCOc3ccc(/C(=C4\C(=O)N(Cc5ccc(OC)cc5)c5ccccc54)c4ccc(O)cc4)cc3)CC[C@]3(C)[C@H](CC[C@@H]4[C@@]5(C)CC[C@H](O)C(C)(C)[C@@H]5CC[C@]43C)[C@@H]12`, the Activity result in data set [1] is reported as “Non-toxic”; in [2], 5%; in [5], 3.8%; in data set [14], 54.6%. The IC50 is 1.26 µM in [3]; 2.3 µM in data set [4]; > 20 µM in data set [6]; > 20 µM in data set [7]; 2560 nM in data set [9]; 6.05 µM in data set [11]. Besides, the IC50 was found to be 2.63 µM in data set [15] and 7.4 µM in data set [17]. Also, the Drug uptake entry in [8] was “Not Active”; in data set [10], “Active”; in [13], “Active”. Moreover, the viability at 2 µM in data set [12] came out at 36.6%. In [16], the outcome was Active.

`C=C(C)[C@@H]1CC[C@]2(C(=O)O)CC[C@]3(C)[C@H](CC[C@@H]4[C@@]5(C)CC[C@H](O)C(C)(C)[C@@H]5CC[C@]43C)[C@@H]12` [BETULINIC ACID]: the Activity result in data set [1] is given as “Non-toxic”; in data set [2], 0%; in [5], 0.3%; in data set [14], 0.9%. In addition, the IC50 in data set [3] was > 20 µM; in data set [4], > 20 µM; in data set [6] it was > 20 µM; in data set [7], > 20 µM; in [9], > 20000 nM; in [11], 8.37 µM. The IC50 in data set [15] is 10.2 µM; in data set [17] it was 10.5 µM. The viability at 2 µM in [12] amounted to 98.8%. For the same compound, the result in data set [16] was Active.

For the compound `COc1ccc(CN2C(=O)C(=C(c3ccc(O)cc3)c3ccc(O)cc3)c3ccccc32)cc1`, the Activity entry in [1] is listed as “Non-toxic”; in data set [2], 5.1%; in data set [5], 0.2%; in data set [14], 1.7%. Also, the IC50 in data set [3], in data set [4], in data set [6], in data set [7], in [11] and in [15] was > 20 µM in each case. The IC50 in data set [17] was > 20 µM. The Drug uptake entry in data set [8], in [10] and in data set [13] was “Active” throughout. In data set [12], the viability at 2 µM was determined as 93%.

As for `COc1ccc(CN2C(=O)/C(=C(/c3ccc(O)cc3)c3ccc(OCCCN)cc3)c3ccccc32)cc1`, the Activity entry in [1] is “Non-toxic”; in data set [2], 8.4%; in [5], 0%; in data set [14] it was 0.9%. Further, the IC50 in data set [3] was > 20 µM; in data set [4], > 20 µM; in [9], 1360 nM; in data set [15], > 20 µM. For the same compound, the figures for the Drug uptake result in data set [8], in data set [10] and in data set [13] were “Not Active”, “Active” and “Active”, respectively. The viability at 2 µM in data set [12] was 90.7%.

`C=C(C)[C@@H]1CC[C@]2(C(=O)NCCCNC(=S)Nc3ccc4c(c3)C(=O)OC43c4ccc(O)cc4Oc4cc(O)ccc43)CC[C@]3(C)[C@H](CC[C@@H]4[C@@]5(C)CC[C@H](O)C(C)(C)[C@@H]5CC[C@]43C)[C@@H]12`: the values for the IC50 in [4], in data set [6] and in [15] were 20 µM, > 20 µM and 9.78 µM, respectively. The Drug uptake entry in data set [8] was “Not Active”; in data set [10], “Active”; in [13] it was “Active”.

As for `COc1cccc2c1C(=O)c1c(O)c3c(c(O)c1C2=O)C[C@@](O)(C(=O)CO)C[C@@H]3O[C@H]1C[C@H](N)[C@H](O)[C@H](C)O1` [DOXORUBICIN], the Activity entry in data set [1] is on record as “Toxic”; in data set [2], 34.1%; in data set [5] it was 1.1%; in data set [14] it was 21.4%. Besides, the IC50 was determined as 0.663 µM in data set [4], 7.21 µM in [6] and 1.03 µM in data set [15]. In addition, the Drug uptake entry in data set [8], in [10] and in data set [13] was “Active” in each case. For the same compound, in data set [12], the viability at 2 µM is 43.4%. Moreover, the outcome in data set [16] was Active.

These data come from ChEMBL document CHEMBL3580571, “Bis-arylidene oxindole-betulinic Acid conjugate: a fluorescent cancer cell detector with potent anticancer activity” (ACS Med Chem Lett, 2015).
